Measured values reported in ChEMBL document CHEMBL2062401, “New pyrimido[5,4-e]pyrrolo[1,2-c]pyrimidines: synthesis, 2D-QSAR, anti-inflammatory, analgesic and ulcerogenicity studies” (Eur J Med Chem, 2012).
Activity calls are given as the source filed them. No cut-off for these calls is given here.

Key:
[1] = test system: Rattus norvegicus; experiment: Antiinflammatory activity in Wistar albino rat assessed as inhibition of carrageenan-induced paw edema at 0.029 mmol/kg, po dosed 1 hr before carrageenan challenge measured 1 hr post carrageenan-induced inflammation; format: functional
Method in brief: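 Wistar albino rats of both sexes, 120–150 g, six per group, food withdrawn the day before. Given orally 0.029 mmol/kg in saline with a few drops of Tween 80, by stomach tube, 1 h before subplantar s.c. carrageenan (0.1 ml of 1%) into the right hind paw. Paw thickness measured at 1, 2, 3 and 4 h against baseline. % inhibition = 100 × (1 − Vt/Vc).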

[2] = test system: Rattus norvegicus; experiment: Antiinflammatory activity in Wistar albino rat assessed as inhibition of carrageenan-induced paw edema at 1 mg/kg, po dosed 1 hr before carrageenan challenge measured after carrageenan-induced inflammation; format: functional
Method in brief: (§1)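 Rat carrageenan paw oedema, six animals per group. Oral doses of 1, 2, 4 and 6 mg/kg in saline/Tween 80 given 1 h before 0.1 ml of 1% carrageenan s.c. into the right hind paw. Oedema measured as thickness increase over baseline. % inhibition = 100 × (1 − Vt/Vc). IC50 derived from the dose–response and reported in mg/kg and µmol/kg.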

[3] = test system: Rattus norvegicus; experiment: Antiinflammatory activity in Wistar albino rat assessed as inhibition of carrageenan-induced paw edema at 2 mg/kg, po dosed 1 hr before carrageenan challenge measured after carrageenan-induced inflammation; format: functional; method in brief: as §1
[4] = test system: Rattus norvegicus; experiment: Antiinflammatory activity in Wistar albino rat assessed as inhibition of carrageenan-induced paw edema at 4 mg/kg, po dosed 1 hr before carrageenan challenge measured after carrageenan-induced inflammation; format: functional; method in brief: as §1
[5] = test system: Rattus norvegicus; experiment: Antiinflammatory activity in Wistar albino rat assessed as inhibition of carrageenan-induced paw edema at 6 mg/kg, po dosed 1 hr before carrageenan challenge measured after carrageenan-induced inflammation; format: functional; method in brief: as §1
[6] = test system: Rattus norvegicus; experiment: Antiinflammatory activity in po dosed Wistar albino rat assessed as inhibition of carrageenan-induced paw edema dosed 1 hr before carrageenan challenge measured after carrageenan-induced inflammation; format: functional, organism-based; method in brief: as §1
[7] = test system: Rattus norvegicus; experiment: Gastrointestinal toxicity in Wistar albino rat assessed as incidence of stomach ulceration at 0.029 mmol/kg, po; format: organism-based; details: in vivo
Method in brief: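 Rats given single oral dose suspended in saline with few drops Tween 80 (groups of 6); killed under deep ether anaesthesia 5 h after treatment; stomach opened along greater curvature and examined for lesions or bleeding; ulceration expressed as number of rats affected per group.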

[8] = test system: Mus musculus; experiment: Analgesic activity in Swiss albino mouse assessed as inhibition of acetic acid-induced writhing at 0.029 mmol/kg. po dosed 1 hr before acetic acid challenge and measured during 30 mins post acetic acid challenge; format: functional
Method in brief: (§2)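 Swiss albino mice of either sex, 18–22 g, six per group. Oral suspension at 0.029 mmol/kg given 1 h before 0.3 ml of 1% acetic acid i.p. Contractions counted for 30 min, starting 5 min after injection. % protection = (n − n')/n × 100 against control writhing. Potency% = % inhibition of test / % inhibition of indomethacin × 100. Mean ± SEM, ANOVA with post hoc test.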

[9] = test system: Mus musculus; experiment: Analgesic activity in Swiss albino mouse assessed as inhibition of acetic acid-induced writhing at 0.029 mmol/kg. po dosed 1 hr before acetic acid challenge and measured during 30 mins post acetic acid challenge relative to indomethacin; format: functional; details: read-out: INH; method in brief: as §2
[10] = test system: Rattus norvegicus; experiment: Gastrointestinal toxicity in Wistar albino rat assessed as incidence of stomach ulceration at 0.029 mmol/kg, po followed by another two compound doses in second and third days measured on fourth day post dose by acute ulcerogenicity study; format: organism-based; details: in vivo
Method in brief: (§3)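 Adult Wistar rats of both sexes, 120–150 g, groups of 6, fasted 20 h; oral dose suspended in 1% Tween (vehicle group 1% Tween); fasted 2 h, fed 2 h, fasted 20 h; further doses on days 2 and 3. Scored: % incidence/10, mean ulcers per rat, mean severity score; ulcer index = sum of the three.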

[11] = test system: Rattus norvegicus; experiment: Gastrointestinal toxicity in Wistar albino rat assessed as stomach ulcer index at 0.029 mmol/kg, po followed by another two compound doses in second and third days measured on fourth day post dose by acute ulcerogenicity study; format: organism-based; details: in vivo; method in brief: as §3
[12] = organism: Homo sapiens; experiment: Selectivity index, ratio of inhibition of COX1 to inhibition of COX2 by Cayman's COX activity assay
Method in brief: (§4)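 COX peroxidase activity measured with a commercial COX activity assay kit (Kulmacz and Lands method), per manufacturer's instructions; % inhibition of COX-1 and COX-2 determined, selectivity expressed as ratio of COX-1 to COX-2 % inhibition.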

[13] = biological target: Prostaglandin G/H synthase 1 (Homo sapiens) (UniProt P23219); experiment: Inhibition of COX1 by Cayman's COX activity assay; method in brief: as §4
[14] = Lipophilicity, log P of the compound; format: physicochemical; details: octanol/water
[15] = test system: Rattus norvegicus; experiment: Antiinflammatory activity in Wistar albino rat assessed as inhibition of carrageenan-induced paw edema at 0.029 mmol/kg, po dosed 1 hr before carrageenan challenge measured 2 hrs post carrageenan-induced inflammation
[16] = test system: Rattus norvegicus; experiment: Antiinflammatory activity in Wistar albino rat assessed as inhibition of carrageenan-induced paw edema at 0.029 mmol/kg, po dosed 1 hr before carrageenan challenge measured 3 hrs post carrageenan-induced inflammation
[17] = test system: Rattus norvegicus; experiment: Antiinflammatory activity in Wistar albino rat assessed as inhibition of carrageenan-induced paw edema at 0.029 mmol/kg, po dosed 1 hr before carrageenan challenge measured 4 hrs post carrageenan-induced inflammation

Chain of Prostaglandin G/H synthase 1 (Homo sapiens) (P23219 whole entry): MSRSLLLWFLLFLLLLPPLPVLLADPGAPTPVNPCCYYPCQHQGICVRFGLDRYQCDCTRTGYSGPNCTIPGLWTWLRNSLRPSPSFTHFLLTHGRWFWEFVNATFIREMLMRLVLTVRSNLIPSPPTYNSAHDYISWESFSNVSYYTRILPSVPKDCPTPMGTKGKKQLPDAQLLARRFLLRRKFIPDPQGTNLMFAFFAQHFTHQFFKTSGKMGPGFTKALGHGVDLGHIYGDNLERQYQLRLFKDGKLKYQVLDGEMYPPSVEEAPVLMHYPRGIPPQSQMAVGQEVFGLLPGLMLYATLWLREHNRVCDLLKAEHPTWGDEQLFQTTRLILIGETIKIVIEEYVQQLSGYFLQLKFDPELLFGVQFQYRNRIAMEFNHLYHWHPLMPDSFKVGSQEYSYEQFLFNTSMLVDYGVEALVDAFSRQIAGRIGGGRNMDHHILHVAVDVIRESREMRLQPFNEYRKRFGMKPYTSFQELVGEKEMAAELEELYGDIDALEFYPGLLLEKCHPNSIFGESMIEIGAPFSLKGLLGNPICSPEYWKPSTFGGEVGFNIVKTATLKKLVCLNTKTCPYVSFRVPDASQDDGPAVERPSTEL

Row | SMILES | inhibition in vivo at 29 µmol/kg [1] | inhibition in vivo at 1 mg/kg [2] | inhibition in vivo at 2 mg/kg [3] | inhibition in vivo at 4 mg/kg [4] | inhibition in vivo at 6 mg/kg [5] | IC50 [6] | Activity [7] | inhibition in vivo at 29 µmol/kg [8] | writhing inhibition relative to indomethacin (potency %) at 29 µmol/kg [9] | Activity [10] | UI [11] | Ratio [12] | inhibition [13] | logP [14] | inhibition in vivo at 29 µmol/kg [15] | inhibition in vivo at 29 µmol/kg [16] | inhibition in vivo at 29 µmol/kg [17]
1 | Cc1c(NC(=O)c2nc3c(c(=O)[nH]2)C2CCCN2C(=O)N3c2ccccc2)c(=O)n(-c2ccccc2)n1C (centres undefined) | 78% | 30% | 48% | 78% | 77% | 6 µmol/kg | Non-toxic | 63.3% | 95.7% | 5% | 7.16 | 1.3 | Active | 2.09 | 68% | 78% | 83%
2 | CCOC(=O)Cc1nc2c(c(=O)[nH]1)C1CCCN1C(=O)N2c1ccccc1 (centres undefined) | 81% | 12% | 32% | 60% | 64% | 11 µmol/kg | Non-toxic | 70.8% | 107% | 5% | 7 | – | – | 1.53 | 80% | 90% | 89%
3 | Cc1cc(-c2ccccc2)nn1C(=O)c1nc2c(c(=O)[nH]1)C1CCCN1C(=O)N2c1ccccc1 (centres undefined) | 78% | 20% | 45% | 65% | 60% | 8 µmol/kg | Non-toxic | 39.6% | 59.8% | 6.66% | 10.94 | 1.02 | Active | 3.7 | 65% | 59% | 62%
4 | O=C(O)Cc1nc2c(c(=O)[nH]1)C1CCCN1C(=O)N2c1ccccc1 (centres undefined) | 77% | 20% | 40% | 64% | 74% | 10 µmol/kg | Toxic | 57.6% | 87.2% | 8.33% | 10.49 | – | – | 0.749 | 70% | 72% | 80%
